Data reported in ChEMBL document CHEMBL5120853, “Tolypocladamide H and the Proposed Tolypocladamide NRPS in Tolypocladium Species” (J Nat Prod, 2022).
Where “and” joins values, the source holds several entries; their conditions need not be identical. Equal entries are not always repeated. Square brackets hold non-standard residues; d marks the D form. Peptide text beside a SMILES is read from it. * marks the point of attachment. Bmt = C/C=C/C[C@@H](C)[C@@H](O)[C@H](N)C(=O)O; Decanoyl = CCCCCCCCCC(=O)*; Leu(ol) = CC(C)C[C@H](N)CO; Aib = CC(C)(N)C(=O)O

Tests used:
[1] = test system: Enterococcus faecium; assay: Antibacterial activity against Enterococcus faecium ATCC BAA-2317 assessed as inhibition of bacterial growth; type: functional
In short: (§1)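 Strains grown in ATCC-recommended media in culture tubes at 37 °C with shaking at 225 rpm for 3–8 h, back-diluted to about 10^6 cfu/mL, and incubated in triplicate in 384-well plates with a dilution series of test agent. DMSO vehicle served as negative control; linezolid (E. faecium) and ampicillin (S. aureus) were positive controls. MIC recorded.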

[2] = test system: Staphylococcus aureus; assay: Antibacterial activity against Staphylococcus aureus ATCC 25923 assessed as inhibition of bacterial growth; type: functional; in short: as §1
[3] = test system: HeLa; assay: Cytotoxicity against human HeLa cells assessed as reduction in cell viability incubated for 72 hrs by CellTiter-Glo luminescent cell viability assay; type: functional, cell-based
In short: (§2)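 HUVECs (primary, limited passages) were kept in medium 200PRF with low serum growth supplement. HeLa and MCF-7 were kept in MEM with Earle's salts, L-glutamine, 10% FBS and 1% pen/strep. Cells were seeded at 5000 (HUVEC), 2000 (HeLa) or 3000 (MCF-7) per well and treated after 18 h for 72 h (final DMSO ≤0.1%). Viability read by ATP luminescence, vehicle = 100%; EC50 derived.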

[4] = test system: MCF7; assay: Cytotoxicity against human MCF7 cells assessed as reduction in cell viability incubated for 72 hrs by CellTiter-Glo luminescent cell viability assay; type: functional, cell-based; settings: MCF7, 72 h; in short: as §2
[5] = Cytotoxicity against HUVEC assessed as reduction in cell viability incubated for 72 hrs by CellTiter-Glo luminescent cell viability assay; type: toxicity, cell-based; settings: human, HUVEC cells; in short: as §2

Row | MIC [1] | MIC [2] | Structure (SMILES) | EC50 [3] | EC50 [4] | EC50 at 72 h [5]
1 | 22 µg/mL and 16 µM | 11 µg/mL and 8 µM | C/C=C/C[C@@H](C)[C@@H](O)[C@H](NC(=O)[C@@H]1CCCN1C(=O)C(C)(C)NC(=O)CCCCCCCCC)C(=O)NC(C)(C)C(=O)N[C@@H](CCC(N)=O)C(=O)N[C@@H](CCC(N)=O)C(=O)NC(C)(C)C(=O)NC(C)(C)C(=O)N[C@@H](CCC(N)=O)C(=O)N[C@H](C(=O)N[C@H](CO)CC(C)C)C(C)C (Decanoyl-[Aib]P[Bmt][Aib]QQ[Aib][Aib]QV[Leu(ol)]) | 30 µM | 107 µM | 8 µM
2 | 30 µg/mL and 89 µM |  | CC(=O)NC[C@H]1CN(c2ccc(N3CCOCC3)c(F)c2)C(=O)O1 [LINEZOLID] |  |  | 
